From ChEMBL document CHEMBL1138216, “Design and synthesis of novel derivatives of the muscarinic agonist tetra(ethylene glycol)(3-methoxy-1,2,5-thiadiazol-4-yl) [3-(1-methyl-1,2,5,6-tetrahydropyrid-3-yl)-1,2,5-thiadiazol-4-yl] ether (CDD-0304): effects of structural modifications on the binding and activity at muscarinic receptor …” (J Med Chem, 2006)
Activity calls are given as the source filed them. The rule behind the calls is not given here.

How the values were obtained:
[1] = molecular target: T1, Muscarinic acetylcholine receptor M3 (Homo sapiens, UniProt P20309); test: Agonist activity at human M3 receptor expressed in A9 L cells assessed as stimulation of phosphoinositide hydrolysis; type: functional, cell-based, L929
T1 sequence (P20309 whole entry): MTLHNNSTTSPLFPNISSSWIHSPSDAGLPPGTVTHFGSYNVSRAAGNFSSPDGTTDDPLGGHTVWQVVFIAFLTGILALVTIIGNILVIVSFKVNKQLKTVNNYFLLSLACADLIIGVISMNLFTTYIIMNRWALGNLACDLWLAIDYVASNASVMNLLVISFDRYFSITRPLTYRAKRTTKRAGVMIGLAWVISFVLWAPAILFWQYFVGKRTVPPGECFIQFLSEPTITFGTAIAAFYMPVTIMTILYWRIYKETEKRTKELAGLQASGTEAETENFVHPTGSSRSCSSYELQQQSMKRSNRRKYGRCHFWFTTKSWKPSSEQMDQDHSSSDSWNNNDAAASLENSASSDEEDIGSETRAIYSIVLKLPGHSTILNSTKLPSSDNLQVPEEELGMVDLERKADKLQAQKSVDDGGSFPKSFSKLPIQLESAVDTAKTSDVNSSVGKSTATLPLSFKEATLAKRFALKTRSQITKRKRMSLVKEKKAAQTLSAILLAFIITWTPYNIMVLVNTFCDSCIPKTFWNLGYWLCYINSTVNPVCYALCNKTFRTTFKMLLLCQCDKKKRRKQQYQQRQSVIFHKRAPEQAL

[2] = molecular target: T2, Muscarinic acetylcholine receptor M5 (Homo sapiens) (UniProt P08912); test: Agonist activity at human M5 receptor expressed in A9 L cells assessed as stimulation of phosphoinositide hydrolysis relative to carbachol; type: functional, cell-based; conditions: L929
T2 sequence (whole entry): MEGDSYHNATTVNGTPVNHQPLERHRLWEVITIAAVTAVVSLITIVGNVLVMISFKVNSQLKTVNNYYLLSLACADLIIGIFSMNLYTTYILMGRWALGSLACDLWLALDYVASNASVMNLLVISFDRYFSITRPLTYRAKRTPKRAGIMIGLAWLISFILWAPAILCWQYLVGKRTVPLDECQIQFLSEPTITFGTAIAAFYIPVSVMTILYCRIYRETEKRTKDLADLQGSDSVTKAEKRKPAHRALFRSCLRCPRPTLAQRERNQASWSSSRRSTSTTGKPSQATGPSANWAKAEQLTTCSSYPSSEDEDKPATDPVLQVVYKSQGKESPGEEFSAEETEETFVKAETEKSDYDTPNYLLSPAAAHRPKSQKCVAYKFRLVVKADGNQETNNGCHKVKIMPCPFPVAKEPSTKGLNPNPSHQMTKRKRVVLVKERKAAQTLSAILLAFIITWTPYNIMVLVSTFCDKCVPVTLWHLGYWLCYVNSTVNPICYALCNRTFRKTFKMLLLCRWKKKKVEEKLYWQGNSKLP
Method in brief: (§1)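 A9 L cells stably expressing the receptor, seeded 24 h, labelled overnight with 10 µCi/mL [3H]inositol in inositol-free DMEM; ligands in HBSS with 10 mM LiCl, 20 mM HEPES, 37 °C, 1 h; formic acid extraction, inositol phosphates counted by SPA beads.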

[3] = molecular target: Muscarinic acetylcholine receptor M1/M5 chimeric protein (Homo sapiens) (UniProt P11229+P08912); test: Agonist activity at human M1/M5(o2) chimeric receptor expressed in A9 L cells assessed as stimulation of phosphoinositide hydrolysis relative to carbachol; type: functional, cell-based; conditions: L929; method in brief: as §1
Rattus norvegicus [4] = test: Antipsychotic activity in sc dosed Sprague-Dawley rat assessed as ability to reverse apomorphine effect on prepulse inhibition of the startle response; type: functional, organism-based
Method in brief: (§2)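 Male Sprague-Dawley rats, 250-300 g, habituated a day before. Drug in water or saline sc (1 mL/kg) 25 min, apomorphine 1.0 mg/kg 5 min pre-test; muscarinic agonists 0.1-3 mg/kg. Session of 15 each pulse-alone (120 dB, 100 ms) and pulse preceded 200 ms by 20 ms prepulse 12 dB above 70 dB background; 12 rats/group; %PPI calculated.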

[5] = molecular target: T3, Muscarinic acetylcholine receptor M1 (Homo sapiens, UniProt P11229); test: Inhibition of [3H](R)-QNB binding to human M1 receptor expressed in A9 L cells; type: cell-based, A9L
T3 sequence (P11229 whole entry): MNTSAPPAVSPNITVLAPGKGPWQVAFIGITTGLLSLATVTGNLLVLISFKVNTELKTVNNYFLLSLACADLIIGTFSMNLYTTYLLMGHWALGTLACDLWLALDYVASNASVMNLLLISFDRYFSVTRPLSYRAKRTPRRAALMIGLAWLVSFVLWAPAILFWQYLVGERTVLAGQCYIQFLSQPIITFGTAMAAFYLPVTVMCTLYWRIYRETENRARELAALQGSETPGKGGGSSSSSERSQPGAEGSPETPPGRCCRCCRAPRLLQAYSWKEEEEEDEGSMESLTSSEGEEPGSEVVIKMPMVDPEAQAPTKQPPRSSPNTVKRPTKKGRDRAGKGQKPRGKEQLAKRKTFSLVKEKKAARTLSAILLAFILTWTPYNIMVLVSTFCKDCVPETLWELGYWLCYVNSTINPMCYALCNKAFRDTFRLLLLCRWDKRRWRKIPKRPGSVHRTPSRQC

[6] = molecular target: Muscarinic acetylcholine receptor M1 (Homo sapiens, UniProt P11229, Q185E); type: functional, cell-based, L929
Sequence of Muscarinic acetylcholine receptor M1 (Homo sapiens, UniProt P11229, Q185E) (P11229 whole entry Q185E): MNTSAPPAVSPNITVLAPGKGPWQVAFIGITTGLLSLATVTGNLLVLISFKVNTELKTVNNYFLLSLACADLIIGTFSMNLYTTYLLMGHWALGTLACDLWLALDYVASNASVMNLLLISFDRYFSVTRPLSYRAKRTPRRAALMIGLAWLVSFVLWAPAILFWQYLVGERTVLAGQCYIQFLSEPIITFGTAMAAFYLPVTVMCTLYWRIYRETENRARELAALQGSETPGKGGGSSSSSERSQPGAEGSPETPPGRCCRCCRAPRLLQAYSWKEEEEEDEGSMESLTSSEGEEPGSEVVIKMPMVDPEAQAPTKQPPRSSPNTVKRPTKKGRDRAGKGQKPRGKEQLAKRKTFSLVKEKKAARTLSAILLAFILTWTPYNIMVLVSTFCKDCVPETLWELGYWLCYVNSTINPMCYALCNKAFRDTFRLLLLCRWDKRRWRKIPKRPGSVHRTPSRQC

[7] = molecular target: T4, Muscarinic acetylcholine receptor M4 (Homo sapiens, UniProt P08173); test: Activity at human M4 receptor assessed as inhibition of forskolin-stimulated cAMP accumulation; type: functional
T4 sequence (P08173 whole entry): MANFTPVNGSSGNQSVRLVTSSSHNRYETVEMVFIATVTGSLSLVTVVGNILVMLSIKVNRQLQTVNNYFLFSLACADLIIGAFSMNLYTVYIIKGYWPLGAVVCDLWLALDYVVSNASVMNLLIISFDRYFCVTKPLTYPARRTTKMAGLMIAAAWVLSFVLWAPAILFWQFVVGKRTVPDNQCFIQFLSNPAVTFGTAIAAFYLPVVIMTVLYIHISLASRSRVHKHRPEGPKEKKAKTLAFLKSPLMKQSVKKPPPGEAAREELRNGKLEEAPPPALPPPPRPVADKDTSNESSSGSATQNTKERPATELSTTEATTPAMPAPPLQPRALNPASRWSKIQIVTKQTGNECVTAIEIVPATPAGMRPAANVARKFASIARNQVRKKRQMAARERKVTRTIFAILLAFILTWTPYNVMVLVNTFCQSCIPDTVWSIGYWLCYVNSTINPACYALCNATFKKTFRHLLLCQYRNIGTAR

[8] = molecular target: T1, Muscarinic acetylcholine receptor M3; test: Antagonist activity at human M3 receptor assessed as inhibition of carbachol […]; conditions: read-out: pA2 (converted)
[9] = molecular target: T5, Muscarinic acetylcholine receptor M1/M5 chimeric protein (Homo sapiens, UniProt P08912+P11229); test: Inhibition of [3H](R)-QNB binding to human M1/M5(o2) chimeric receptor expressed in A9 L cells; type: cell-based, A9L
T5 sequence (P11229 whole entry): T3 sequence (P11229 whole entry)
T5 sequence (P08912 whole entry): T2 sequence (whole entry)

[10] = molecular target: T5, Muscarinic acetylcholine receptor M1/M5 chimeric protein; test: Inhibition of [3H](R)-QNB binding to human M1/M5(o3) chimeric receptor expressed in A9 L cells; type: cell-based, A9L
[11] = molecular target: T5, Muscarinic acetylcholine receptor M1/M5 chimeric protein; test: Inhibition of [3H](R)-QNB binding to human M1/M5(o2o3) chimeric receptor expressed in A9 L cells; type: cell-based, A9L
[12] = molecular target: T5, Muscarinic acetylcholine receptor M1/M5 chimeric protein; test: Agonist activity at human M1/M5(o2) chimeric receptor expressed in A9 L cells assessed as stimulation of phosphoinositide hydrolysis; type: functional, cell-based, L929
[13] = molecular target: T5, Muscarinic acetylcholine receptor M1/M5 chimeric protein; test: Agonist activity at human M1/M5(o3) chimeric receptor expressed in A9 L cells assessed as stimulation of phosphoinositide hydrolysis; type: functional, cell-based, L929
[14] = molecular target: Muscarinic acetylcholine receptor M1 (Homo sapiens, UniProt P11229, E170K); type: functional, cell-based, L929
Sequence of Muscarinic acetylcholine receptor M1 (Homo sapiens, UniProt P11229, E170K) (P11229 whole entry E170K): as the sequence (P11229 whole entry Q185E) above, with E170K, E185Q counted along it

Rattus norvegicus [15] = test: Antipsychotic activity in Sprague-Dawley rat assessed as ability to reverse apomorphine effect on prepulse inhibition of the startle response at 1 mg/kg, sc; type: functional, organism-based; design: dose 1 mg/kg; method in brief: as §2
Rattus norvegicus [16] = test: Antipsychotic activity in Sprague-Dawley rat assessed as ability to reverse apomorphine effect on prepulse inhibition of the startle response at 3 mg/kg, sc; type: functional, organism-based; design: dose 3 mg/kg; method in brief: as §2

CCCCCCOc1nsnc1C1=CCCN(C)C1 [XANOMELINE]
EC50 [1]: 25100 nM | Smax [2]: 43% | Smax [3]: 75% | Activity (Rattus norvegicus [4]): inactive

COc1nsnc1OCCOCCOCCOCCOc1nsnc1C1=CCCN(C)C1
Ki [5]: 50.1 nM | Activity [2]: inactive | EC50 [6]: 251 nM | IC50 [7]: 12.6 nM | Kb [8]: 158 nM | Ki [9]: 200 nM | Ki [10]: 126 nM | Ki [11]: 316 nM | EC50 [12]: 79.4 nM | Smax [3]: 20% | EC50 [13]: 100 nM | EC50 [14]: 2000 nM | Activity (Rattus norvegicus [15]): Active | Activity (Rattus norvegicus [16]): Active
